Structures are written as SMILES. pKi: −log10 of the molar value.

As usually defined, the pKi is the negative decadic logarithm of the Ki, by convention in mol/L.

For assay [1], the target named is Delta-type opioid receptor (Homo sapiens, UniProt P41143). The assay is described as follows: Displacement of [3H]DADLE from human recombinant delta opioid receptor expressed in HEK cells after 60 mins. Type of assay: cell-based, HEK293. In general terms: In a radioligand displacement assay an active substance lowers the binding of a labelled ligand.
Sequence of Delta-type opioid receptor (P41143 whole entry): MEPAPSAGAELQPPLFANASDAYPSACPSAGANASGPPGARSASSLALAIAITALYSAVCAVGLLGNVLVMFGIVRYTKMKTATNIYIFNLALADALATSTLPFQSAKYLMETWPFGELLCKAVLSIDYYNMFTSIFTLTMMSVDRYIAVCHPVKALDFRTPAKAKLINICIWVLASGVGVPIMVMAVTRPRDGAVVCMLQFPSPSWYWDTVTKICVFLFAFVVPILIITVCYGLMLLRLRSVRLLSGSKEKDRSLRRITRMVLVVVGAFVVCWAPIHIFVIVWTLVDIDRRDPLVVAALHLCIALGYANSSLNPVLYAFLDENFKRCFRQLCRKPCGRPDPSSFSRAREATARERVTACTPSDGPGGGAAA
Assay [2] addresses Kappa-type opioid receptor (Rattus norvegicus, UniProt P34975). The assay is described as follows: Displacement of [3H]U69593 from rat recombinant kappa opioid receptor expressed in CHO cells after 60 mins. Type of assay: cell-based.
A short description of assay [3]: Selectivity ratio of Ki for human recombinant delta opioid receptor to Ki for rat recombinant kappa opioid receptor. An outline of the steps: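 Ratio of DOR Ki to KOR Ki. […] Both assays in 50 mM Tris pH 7.4 at room temperature, eight concentrations.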
Assay [4] is described as follows: Selectivity ratio of Ki for human recombinant mu opioid receptor to Ki for rat recombinant kappa opioid receptor.
The next assay concerns the target Mu-type opioid receptor (Homo sapiens, UniProt P35372). The experiment in a line: Displacement of [3H]diprenorphine from human recombinant mu opioid receptor expressed in HEK cells after 60 mins. The assay is classed as cell-based, HEK293.
Assay [5] is filed under the species Homo sapiens. The assay is described as follows: Selectivity ratio of Ki for delta opioid receptor (unknown origin) to Ki for kappa opioid receptor (unknown origin). An outline of the steps:
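Ratio of two Ki values from radioligand displacement. KOR: rat recombinant receptor in CHO cells, [³H]U69593 (1 nM), 60 min. DOR: human recombinant receptor, [³H]DADLE (0.5 nM), 120 min. Both in 50 mM Tris pH 7.4 at room temperature with eight test concentrations. Ki is the mean ± SD of at least three independent experiments.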

In assay [6] the target is Kappa-type opioid receptor (Homo sapiens, UniProt P41145). The experiment in a line: Antagonist activity at kappa opioid receptor (unknown origin).
Sequence of Kappa-type opioid receptor (Homo sapiens, UniProt P41145) (P41145 whole entry): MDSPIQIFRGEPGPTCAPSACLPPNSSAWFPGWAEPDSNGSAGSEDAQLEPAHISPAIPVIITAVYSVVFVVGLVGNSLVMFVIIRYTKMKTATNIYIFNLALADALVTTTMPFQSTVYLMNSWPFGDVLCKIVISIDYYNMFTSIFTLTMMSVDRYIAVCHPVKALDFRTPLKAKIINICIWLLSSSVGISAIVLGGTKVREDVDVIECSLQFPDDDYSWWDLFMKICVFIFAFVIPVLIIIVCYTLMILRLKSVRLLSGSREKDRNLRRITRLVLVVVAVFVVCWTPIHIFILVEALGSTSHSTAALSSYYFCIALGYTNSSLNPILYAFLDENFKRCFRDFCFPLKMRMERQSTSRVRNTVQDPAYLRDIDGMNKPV
The species named for assay [7] is Homo sapiens. The assay is described as follows: Selectivity ratio of Ki for mu opioid receptor (unknown origin) to Ki for kappa opioid receptor (unknown origin). An outline of the steps:
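Ratio of two Ki values from radioligand displacement. KOR: rat recombinant receptor in CHO cells, [³H]U69593 (1 nM), 60 min. MOR: human recombinant receptor in HEK cells, [³H]diprenorphine (0.4 nM), 120 min. Both in 50 mM Tris pH 7.4 at room temperature with eight test concentrations. Ki is the mean ± SD of at least three experiments.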

Sequence of Kappa-type opioid receptor (Rattus norvegicus, UniProt P34975) (P34975 whole entry): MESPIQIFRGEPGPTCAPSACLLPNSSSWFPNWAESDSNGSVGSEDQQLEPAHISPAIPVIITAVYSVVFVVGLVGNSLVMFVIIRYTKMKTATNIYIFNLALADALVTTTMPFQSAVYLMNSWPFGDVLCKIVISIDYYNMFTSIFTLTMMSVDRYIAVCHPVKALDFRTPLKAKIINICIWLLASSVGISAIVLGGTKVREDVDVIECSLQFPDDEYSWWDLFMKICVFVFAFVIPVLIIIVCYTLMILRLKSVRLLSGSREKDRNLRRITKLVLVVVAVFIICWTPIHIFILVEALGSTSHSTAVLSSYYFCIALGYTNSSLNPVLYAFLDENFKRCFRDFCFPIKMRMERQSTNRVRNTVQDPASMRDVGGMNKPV
Sequence of Mu-type opioid receptor (P35372 whole entry): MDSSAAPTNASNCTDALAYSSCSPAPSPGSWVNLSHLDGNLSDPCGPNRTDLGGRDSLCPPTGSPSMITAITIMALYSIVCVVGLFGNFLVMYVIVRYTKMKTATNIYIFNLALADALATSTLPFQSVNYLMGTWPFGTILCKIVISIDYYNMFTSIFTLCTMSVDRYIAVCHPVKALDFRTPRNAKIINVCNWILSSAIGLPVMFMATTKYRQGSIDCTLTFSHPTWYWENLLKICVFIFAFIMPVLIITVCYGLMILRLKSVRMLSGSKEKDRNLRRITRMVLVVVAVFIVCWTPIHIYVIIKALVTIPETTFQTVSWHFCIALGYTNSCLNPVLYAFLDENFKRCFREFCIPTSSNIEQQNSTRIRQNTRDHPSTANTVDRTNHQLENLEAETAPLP

As to `CC(C)[C@@H](CN1CC[C@@](C)(c2cccc(O)c2)[C@@H](C)C1)NC(=O)[C@H]1Cc2ccc(OCCF)cc2CN1`, the pKi in assay [1] is 7.09; in assay [2] it was 7.62; at Mu-type opioid receptor, 7.20. Further, the Ratio Ki in assay [3] stood at 3.4; in assay [4], 2.6.
`CC(C)[C@@H](CN1CC[C@@](C)(c2cccc(O)c2)[C@@H](C)C1)NC(=O)[C@H]1Cc2ccc(O)cc2CN1` [JDTIC]: in assay [2], the pKi is 9.49.
With `CC(C)[C@@H](CN1CC[C@@](C)(c2cccc(O)c2)[C@@H](C)C1)NC(=O)[C@H]1Cc2ccc(O)cc2CN1CCF`, the negative logarithm of the Ki (pKi) in assay [1] was 7.14; in assay [2], 8.26; on Mu-type opioid receptor, 7.88. For the same compound, the Ratio Ki is 13.2 in assay [3] and 2.4 in assay [4].
On the same counts, the results for `CC(C)[C@@H](CN1CC[C@@](C)(c2cccc(O)c2)[C@@H](C)C1)NC(=O)[C@H]1Cc2ccc(O)cc2CN1CCCF` are 6.59, 8.79, 7.71, 159 and 12.2.
Take `CC(C)[C@@H](CN1CC[C@@](C)(c2cccc(O)c2)[C@@H](C)C1)NC(=O)[C@H]1Cc2ccc(OCCCF)cc2CN1`: the figures for the negative logarithm of the Ki (pKi) (in assay [1]; in assay [2]; at Mu-type opioid receptor) were 7.14, 8.09 and 7.24, respectively. The Ratio Ki came out at 8.9 in assay [3] and 7 in assay [4].
As to `Cc1cc(C)cc([C@@H]2CCCN2Cc2ccc(Oc3ccc(C(N)=O)cc3F)cc2)c1` [ATICAPRANT], the Ratio Ki was found to be 194 in the assay filed under Homo sapiens [5] and 30 in the assay filed under Homo sapiens [7]. Further, the pKi in assay [6] is 9.10.

The values are drawn from ChEMBL document CHEMBL3396991 (Eur J Med Chem, 2015).
